Assay results published in ChEMBL document CHEMBL1139880, “Potent and selective agonists of human melanocortin receptor 5: cyclic analogues of alpha-melanocyte-stimulating hormone” (J Med Chem, 2007).

Key:
[1] = biological target: T1, Melanocyte-stimulating hormone receptor (Homo sapiens, UniProt Q01726); experiment: Agonist activity at human melanocortin receptor 1b expressed in CHO cells assessed as cAMP accumulation; assay type: functional, cell-based
Method in brief: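 Dissociated CHO cells were spun 5 min and resuspended in Earle's balanced salt solution with 10 mM HEPES pH 7.5, 5 mM MgCl2, 1 mM glutamine and 1 mg/mL BSA. They were incubated 40 min at room temperature with compound (0.003–5000 nM) plus 0.6 mM IBMX, then lysed with 0.1 M HCl. cAMP was measured by Flashplate cAMP assay.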

[2] = biological target: T1, Melanocyte-stimulating hormone receptor; experiment: Displacement of [125I]NDPalphaMSH from human cloned melanocortin receptor 1b expressed in CHO cells; assay type: cell-based
Melanocortin receptor 3 = Melanocortin receptor 3 (Homo sapiens, UniProt P41968); experiment: Displacement of [125I]NDPalphaMSH from human cloned MC3R expressed in CHO cells; assay type: cell-based
Chain of Melanocortin receptor 3 (P41968 whole entry): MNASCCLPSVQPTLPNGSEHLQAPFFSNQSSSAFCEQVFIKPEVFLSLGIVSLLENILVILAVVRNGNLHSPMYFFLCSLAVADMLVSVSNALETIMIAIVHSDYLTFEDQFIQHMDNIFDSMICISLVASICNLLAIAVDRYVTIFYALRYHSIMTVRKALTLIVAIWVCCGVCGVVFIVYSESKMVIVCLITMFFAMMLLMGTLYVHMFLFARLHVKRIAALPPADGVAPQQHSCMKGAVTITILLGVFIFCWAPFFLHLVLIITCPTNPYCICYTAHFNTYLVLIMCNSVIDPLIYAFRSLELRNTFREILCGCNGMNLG

Melanocortin receptor 4 = Melanocortin receptor 4 (Homo sapiens, UniProt P32245); experiment: Displacement of [125I]NDPalphaMSH from human cloned MC4R expressed in CHO cells; assay type: cell-based
Chain of Melanocortin receptor 4 (P32245 whole entry): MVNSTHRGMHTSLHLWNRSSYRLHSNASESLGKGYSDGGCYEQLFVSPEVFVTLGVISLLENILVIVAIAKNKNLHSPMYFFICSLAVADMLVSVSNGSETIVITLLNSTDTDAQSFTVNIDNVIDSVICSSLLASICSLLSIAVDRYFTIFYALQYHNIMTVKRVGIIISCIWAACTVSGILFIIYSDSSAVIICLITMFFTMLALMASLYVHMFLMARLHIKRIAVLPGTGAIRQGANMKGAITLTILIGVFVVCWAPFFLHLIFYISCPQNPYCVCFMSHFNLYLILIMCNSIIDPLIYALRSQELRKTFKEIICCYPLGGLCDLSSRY

Melanocortin receptor 5 [3] = biological target: T2, Melanocortin receptor 5 (Homo sapiens, UniProt P33032); experiment: Displacement of [125I]NDPalphaMSH from human cloned MC5R expressed in CHO cells; assay type: cell-based
T2 sequence (P33032 whole entry): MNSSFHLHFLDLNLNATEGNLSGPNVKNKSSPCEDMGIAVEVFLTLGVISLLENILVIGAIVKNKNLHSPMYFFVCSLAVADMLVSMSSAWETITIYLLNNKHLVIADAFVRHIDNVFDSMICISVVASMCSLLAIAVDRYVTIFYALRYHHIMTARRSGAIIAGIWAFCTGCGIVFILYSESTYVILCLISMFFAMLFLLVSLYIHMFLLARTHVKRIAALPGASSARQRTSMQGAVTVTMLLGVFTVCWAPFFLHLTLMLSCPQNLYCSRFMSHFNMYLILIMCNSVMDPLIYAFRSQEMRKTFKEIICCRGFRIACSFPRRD

Melanocortin receptor 5 [4] = biological target: T2, Melanocortin receptor 5; experiment: Agonist activity at human MC5R expressed in CHO cells assessed as cAMP accumulation; assay type: functional, cell-based

T1 sequence (Q01726 whole entry): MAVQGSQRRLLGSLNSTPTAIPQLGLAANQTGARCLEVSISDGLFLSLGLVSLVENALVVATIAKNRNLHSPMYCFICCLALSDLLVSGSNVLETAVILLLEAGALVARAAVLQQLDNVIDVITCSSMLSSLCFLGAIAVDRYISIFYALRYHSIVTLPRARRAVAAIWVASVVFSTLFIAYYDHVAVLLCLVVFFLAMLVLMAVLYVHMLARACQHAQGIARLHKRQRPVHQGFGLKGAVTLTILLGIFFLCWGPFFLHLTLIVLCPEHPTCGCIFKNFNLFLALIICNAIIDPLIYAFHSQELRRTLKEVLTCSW

EC50 [1] | IC50 [2] | IC50 (Melanocortin receptor 3; cho) [nM] | IC50 ([2]; cho) | IC50 (Melanocortin receptor 4; cho) | IC50 (Melanocortin receptor 5 [3]; cho) | IC50 (Melanocortin receptor 3) | IC50 (Melanocortin receptor 5 [3]) | EC50 (Melanocortin receptor 5 [4]) | IC50 (Melanocortin receptor 4) | Compound
50 nM (agonist) | 500 nM (antagonist) |  |  |  |  |  |  |  |  | CCCC[C@H](NC(C)=O)C(=O)N[C@H]1CC(=O)NCCCC[C@@H](C(N)=O)NC(=O)[C@H](Cc2c[nH]c3ccccc23)NC(=O)[C@@H]2CCCN2C(=O)[C@@H](Cc2ccc(OC)cc2)NC(=O)[C@H](Cc2cnc[nH]2)NC1=O
 |  | > 10000 | 2900 nM (antagonist) | 74 nM (antagonist) | 1500 nM (antagonist) |  |  |  |  | CCCC[C@H](NC(C)=O)C(=O)N[C@H]1CC(=O)NCCCC[C@@H](C(N)=O)NC(=O)[C@H](Cc2c[nH]c3ccccc23)NC(=O)[C@@H]2CCCN2C(=O)[C@@H](C(c2ccccc2)c2ccccc2)NC(=O)[C@H](Cc2c[nH]cn2)NC1=O
 | > 10000 nM |  |  |  |  |  |  |  |  | CCCC[C@H](NC(C)=O)C(=O)N[C@H]1CC(=O)NCCCC[C@@H](C(N)=O)NC(=O)[C@H](Cc2c[nH]c3ccccc23)NC(=O)[C@@H]2CCCN2C(=O)[C@@H](CCCC)NC(=O)[C@H](Cc2cnc[nH]2)NC1=O
 | > 2000 nM |  |  |  |  |  |  |  |  | CCCC[C@H](NC(C)=O)C(=O)N[C@H]1CC(=O)NCCCC[C@@H](C(N)=O)NC(=O)[C@H](Cc2c[nH]c3ccccc23)NC(=O)[C@@H]2CCCN2C(=O)[C@H](Cc2ccc(OC)cc2)NC(=O)[C@H](Cc2cnc[nH]2)NC1=O

Further lines, the compound ahead of its results:

Compound | EC50 [1] | IC50 [2] | IC50 (Melanocortin receptor 3; cho) [nM] | IC50 ([2]; cho) | IC50 (Melanocortin receptor 4; cho) | IC50 (Melanocortin receptor 5 [3]; cho) | IC50 (Melanocortin receptor 3) | IC50 (Melanocortin receptor 5 [3]) | EC50 (Melanocortin receptor 5 [4]) | IC50 (Melanocortin receptor 4)
CCCC[C@H](NC(C)=O)C(=O)N[C@H]1CC(=O)NCCCC[C@@H](C(N)=O)NC(=O)[C@H](Cc2c[nH]c3ccccc23)NC(=O)[C@@H]2CCCN2C(=O)[C@@H](Cc2ccc([N+](=O)[O-])cc2)NC(=O)[C@H](Cc2cnc[nH]2)NC1=O | > 500 nM | > 2000 nM |  |  |  |  | > 2000 nM | 780 nM (antagonist) | 770 nM (agonist) | 
CCCC[C@H](NC(C)=O)C(=O)N[C@H]1CC(=O)NCCCC[C@@H](C(N)=O)NC(=O)[C@H](Cc2c[nH]c3ccccc23)NC(=O)[C@@H]2CCCCN2C(=O)[C@@H](Cc2ccc(-c3ccccc3)cc2)NC(=O)[C@@H]2Cc3ccccc3CN2C1=O | 130 nM (agonist) | 710 nM (antagonist) |  |  |  |  | 3900 nM (antagonist) | 2.7 nM (antagonist) | 0.45 nM (agonist) | 720 nM (antagonist)
CCCC[C@H](NC(C)=O)C(=O)N[C@H]1CC(=O)NCCCC[C@@H](C(N)=O)NC(=O)[C@H](Cc2c[nH]c3ccccc23)NC(=O)[C@@H]2CCCCN2C(=O)[C@@H](Cc2ccc(-c3ccccc3)cc2)NC(=O)[C@@H]2CC3CCCCC3N2C1=O (some centres undefined) |  | > 5000 nM |  |  |  |  | > 5000 nM | 0.95 nM (antagonist) | 0.99 nM (agonist) | > 5000 nM
CCCC[C@H](NC(C)=O)C(=O)N[C@H]1CC(=O)NCCCC[C@@H](C(N)=O)NC(=O)[C@H](Cc2c[nH]c3ccccc23)NC(=O)[C@@H]2CCCN2C(=O)[C@@H](Cc2cccs2)NC(=O)[C@H](Cc2cnc[nH]2)NC1=O | 540 nM (agonist) | > 5000 nM |  |  |  |  | > 5000 nM | > 5000 nM | > 1500 nM | 
CCCC[C@H](NC(C)=O)C(=O)N[C@H]1CC(=O)NCCCC[C@@H](C(N)=O)NC(=O)[C@H](Cc2c[nH]c3ccccc23)NC(=O)[C@@H]2CCCN2C(=O)[C@@H](Cc2ccccc2)NC(=O)[C@H](Cc2cnc[nH]2)NC1=O | 1300 nM (agonist) | 2500 nM (antagonist) |  |  |  |  |  |  |  | 
CCCC[C@H](NC(C)=O)C(=O)N[C@H]1CC(=O)NCCCC[C@@H](C(N)=O)NC(=O)[C@H](Cc2c[nH]c3ccccc23)NC(=O)[C@@H]2CCCN2C(=O)[C@@H](CCCCN)NC(=O)[C@H](Cc2cnc[nH]2)NC1=O |  | > 10000 nM |  |  |  |  | > 10000 nM | > 10000 nM |  | 
CCCC[C@H](NC(C)=O)C(=O)N[C@H]1CC(=O)NCCCC[C@@H](C(N)=O)NC(=O)[C@H](Cc2c[nH]c3ccccc23)NC(=O)[C@@H]2CCCN2C(=O)[C@@H](Cc2ccc(-c3ccccc3)cc2)NC(=O)[C@@H]2CC3CCCCC3N2C1=O (some centres undefined) | > 2500 nM | 7800 nM (antagonist) |  |  |  |  | 4400 nM (antagonist) | 10 nM (antagonist) | 17 nM (agonist) | 4700 nM (antagonist)
CCCC[C@H](NC(C)=O)C(=O)N[C@H]1CC(=O)NCCCC[C@@H](C(N)=O)NC(=O)[C@H](Cc2c[nH]c3ccccc23)NC(=O)[C@@H]2CCCN2C(=O)[C@@H](CCC(=O)O)NC(=O)[C@H](Cc2c[nH]cn2)NC1=O |  | > 10000 nM |  |  |  |  | > 10000 nM | > 10000 nM |  | > 10000 nM
